# According to ChEMBL document CHEMBL1138329, “Pharmacokinetic/pharmacodynamic model-guided identification of hypoxia-selective 1,2,4-benzotriazine 1,4-dioxides with antitumor activity: the role of extravascular transport” (J Med Chem, 2007):
# Assays:
# [1] = Cmax in CD1 mouse at 562 umol/kg, ip; type: ADME, organism-based; set-up: dose 562 umol/kg, route intraperitoneal; conditions: in vivo
# Method in brief: (§1)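 Single i.p. dose to CD-1 homozygous nude mice, drug as HCl salt in 0.9% saline, 5% DMSO/saline or lactate buffer (pH 4.0). Plasma total drug measured by HPLC at 75 or 100% of MTD (MTD from 1.33-fold dose steps, 6 mice). Noncompartmental analysis gave AUC, Cmax and t1/2.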
# [2] = test system: HT-29; experiment: Cytotoxicity against human HT29 cells under hypoxic conditions after 4 hrs; type: functional, cell-based; conditions: HT-29, 4 h
# [3] = Solubility in culture medium in presence of 5% fetal calf serum; type: physicochemical; conditions: culture medium with 5% fetal calf serum
# [4] = Protein binding in mouse plasma by equilibrium dialysis; type: ADME, cell-free; conditions: read-out: PPB (converted)
# [5] = test system: SiHa; experiment: Ratio of IC50 for SiHa cells under oxic conditions to hypoxic conditions after 4 hrs; type: functional, Homo sapiens
# [6] = test system: Mus musculus; experiment: Toxicity in ip dosed CD1 mouse; type: organism-based; conditions: in vivo
# Method in brief: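 MTD in CD-1 homozygous nude mice after single i.p. doses (HCl salts in saline, 5% DMSO/saline or lactate buffer pH 4.0), escalated in 1.33-fold increments. MTD taken as the highest dose causing no death, no body weight loss >15% and no other severe morbidity in any of 6 mice.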
# [7] = Half life in CD1 mouse at 562 umol/kg, ip; type: ADME, organism-based; conditions: in vivo; method in brief: as §1
# [8] = test system: HT-29; experiment: Diffusion coefficient, D in HT29 multicellular layers; type: ADME, cell-based; conditions: human
# Method in brief: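 HT29 multicellular layers were grown 3 days on collagen-coated Teflon membranes, equilibrated 60 min under 95% O2/5% CO2 at 37 °C, then placed in a diffusion chamber. Donor and receiver were sampled up to 5 h and assayed by HPLC. D came from fitting both profiles to a Fickian model with membrane and MCL in series, corrected by support-only Ds.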
# [9] = test system: HT-29; experiment: Antitumor activity against human HT29 cells implanted in CD1 mouse at 562 umol/kg, ip administered 5 mins after irradiation by excision assay relative to radiation alone; type: functional
# Method in brief: (§2)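 Hypoxic-cell excision assay in HT29 xenografts in CD-1 homozygous nude mice. Mice received 20 Gy γ radiation to sterilize oxic tumor cells, then a single i.p. drug dose (HCl salt in saline, 5% DMSO/saline or pH 4.0 lactate buffer) 5 min later. Tumors excised at 18 h and plated for clonogens/g. Log cell kill = log(clonogens/g, radiation only) − log(clonogens/g, radiation plus drug).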
# [10] = test system: HT-29; experiment: Ratio of IC50 for HT29 cells under oxic conditions to hypoxic conditions after 4 hrs; type: functional, Homo sapiens
# [11] = test system: SiHa; experiment: Cytotoxicity against human SiHa cells under hypoxic conditions after 4 hrs; type: functional, cell-based
# [12] = test system: HT-29; experiment: Effect on human HT29 cells under hypoxic conditions assessed as drug level causing 10% clonogenic survival; type: functional
# Method in brief: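 HT29 suspensions (1 or 2 × 10^6 cells/mL) in serum-free medium were stirred under 5% CO2/95% N2 for 90 min. Drug was added from deoxygenated DMSO stock at a level giving about 10% survival at 1 h, and samples were taken up to 3 h. Clonogenic survival (14 days, methylene blue) was fitted with the HPLC concentration–time data, and the 10% survival exposure was interpolated.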
# [13] = test system: HT-29; experiment: Antitumor activity against human HT29 cells implanted in CD1 mouse assessed as clonogenic survival at 562 umol/kg, ip after 18 hrs relative to control; type: functional
# Method in brief: (§3)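 HT29 xenografts in CD-1 homozygous nude mice; single i.p. dose of drug alone, formulated as the HCl salt in 0.9% saline, 5% DMSO/saline or lactate buffer (pH 4.0). Tumors excised 18 h later, dissociated to single-cell suspensions and plated. Clonogens/g of tumor counted; surviving fraction = treated/control clonogens/g.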
# [14] = AUC in CD1 mouse at 750 umol/kg, ip; type: ADME, organism-based; conditions: plasma; method in brief: as §1
# [15] = Cmax in CD1 mouse at 750 umol/kg, ip; type: ADME, organism-based; set-up: dose 750 umol/kg, route intraperitoneal; conditions: in vivo; method in brief: as §1
# [16] = test system: HT-29; experiment: Antitumor activity against human HT29 cells implanted in CD1 mouse at 750 umol/kg, ip administered 5 mins after irradiation by excision assay relative to radiation alone; type: functional; method in brief: as §2
# [17] = Half life in CD1 mouse at 750 umol/kg, ip; type: ADME, organism-based; conditions: in vivo; method in brief: as §1
# [18] = test system: HT-29; experiment: Antitumor activity against human HT29 cells implanted in CD1 mouse assessed as clonogenic survival at 750 umol/kg, ip after 18 hrs relative to control; type: functional; method in brief: as §3
# [19] = AUC in CD1 mouse at 1000 umol/kg, ip; type: ADME, organism-based; conditions: plasma; method in brief: as §1
# [20] = test system: HT-29; experiment: Antitumor activity against human HT29 cells implanted in CD1 mouse at 1000 umol/kg, ip administered 5 mins after irradiation by excision assay relative to radiation alone; type: functional; method in brief: as §2
# [21] = test system: HT-29; experiment: Antitumor activity against human HT29 cells implanted in CD1 mouse assessed as clonogenic survival at 1000 umol/kg, ip after 18 hrs relative to control; type: functional; method in brief: as §3
# [22] = Cmax in CD1 mouse at 1000 umol/kg, ip; type: ADME, organism-based; set-up: dose 1000 umol/kg, route intraperitoneal; conditions: in vivo; method in brief: as §1
# [23] = Half life in CD1 mouse at 1000 umol/kg, ip; type: ADME, organism-based; conditions: in vivo; method in brief: as §1
# [24] = AUC in CD1 mouse at 421 umol/kg, ip; type: ADME, organism-based; conditions: plasma; method in brief: as §1
# [25] = Half life in CD1 mouse at 421 umol/kg, ip; type: ADME, organism-based; conditions: in vivo; method in brief: as §1
# [26] = Cmax in CD1 mouse at 421 umol/kg, ip; type: ADME, organism-based; set-up: dose 421 umol/kg, route intraperitoneal; conditions: in vivo; method in brief: as §1
# [27] = Cmax in CD1 mouse at 316 umol/kg, ip; type: ADME, organism-based; set-up: dose 316 umol/kg, route intraperitoneal; conditions: in vivo; method in brief: as §1
# [28] = test system: HT-29; experiment: Antitumor activity against human HT29 cells implanted in CD1 mouse assessed as clonogenic survival at 316 umol/kg, ip after 18 hrs relative to control; type: functional; method in brief: as §3
# [29] = Half life in CD1 mouse at 316 umol/kg, ip; type: ADME, organism-based; conditions: in vivo; method in brief: as §1
# [30] = test system: HT-29; experiment: Antitumor activity against human HT29 cells implanted in CD1 mouse at 316 umol/kg, ip administered 5 mins after irradiation by excision assay relative to radiation alone; type: functional; method in brief: as §2
# [31] = Half life in CD1 mouse at 237 umol/kg, ip; type: ADME, organism-based; conditions: in vivo; method in brief: as §1
# [32] = Cmax in CD1 mouse at 237 umol/kg, ip; type: ADME, organism-based; set-up: dose 237 umol/kg, route intraperitoneal; conditions: in vivo; method in brief: as §1
# [33] = AUC in CD1 mouse at 237 umol/kg, ip; type: ADME, organism-based; conditions: plasma; method in brief: as §1
Structure (SMILES),IC50 [2] [nM],solubility [3] [mM],Ratio IC50 [5],MTD [6] [µmol/kg],D [8] [cm²/s],Ratio IC50 [10],IC50 [11] [nM],Activity [12] [µM·h],further results
Cc1ccc2c(c1)[n+]([O-])c(NCCN(C)C)n[n+]2[O-],1900,> 51,200,562,3.99e-07,159,1100,6.3,Cmax [1]: 104 µM; fraction unbound [4]: 0.04; half-life [7]: 22.5 min; LCK [9]: 1; LCK [13]: 0.07
CCOc1ccc2c(c1)[n+]([O-])c(NCCN(C)C)n[n+]2[O-],2600,> 50,245,1000,,121,800,50.1,AUC [14]: 82.3 µM·h; Cmax [15]: 85.7 µM; LCK [16]: 0.83; half-life [17]: 31.6 min; LCK [18]: 0.09
COc1ccc2c(c1)[n+]([O-])c(NCCN(C)C)n[n+]2[O-],7700,46,232,1000,2.32e-07,89,2900,26.1,AUC [19]: 240 µM·h; LCK [20]: 1.84; LCK [21]: 0.15; Cmax [22]: 157 µM; half-life [23]: 51.5 min
Cc1ccc2c(c1)[n+]([O-])c(NCCN1C(C)CCCC1C)n[n+]2[O-] (stereo not drawn),2800,48,159,421,9.45e-07,126,800,15.4,AUC [24]: 18.3 µM·h; half-life [25]: 19.1 min; Cmax [26]: 19.6 µM
CCCN(CCC)CCNc1n[n+]([O-])c2ccccc2[n+]1[O-],1700,> 25,68,316,1.71e-06,82,2000,3.9,Cmax [27]: 17 µM; LCK [28]: 0.01; fraction unbound [4]: 0.023; half-life [29]: 11.8 min; LCK [30]: 0.25
CCOc1ccc2c(c1)[n+]([O-])c(NCCN1CCCCC1)n[n+]2[O-],2200,> 49,169,316,,116,1700,36.3,half-life [31]: 40.1 min; Cmax [32]: 9.8 µM; AUC [33]: 10.7 µM·h
Cc1ccc2c(c1)[n+]([O-])c(NCCN1CCCCC1)n[n+]2[O-],4000,45,75,237,7.49e-07,58,2200,9.4,half-life [31]: 16.6 min; Cmax [32]: 14.9 µM; AUC [33]: 13.8 µM·h
